Activity calls are given as the source filed them. The rule behind the calls is not given here.
Legend:
Assay type in all cases: functional, cell-based
[1] = Cytotoxicity against human GTB cells after 5 hrs by MTT assay
Outline: (§1)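 Leukemic cells at 0.5 × 10^6 cells/mL in RPMI were exposed to 0.01–2.00 µM compound (0.1% final DMSO) at 37 °C and 5% CO2. Viability was measured as MTT formazan, dissolved in DMSO and read at 550 and 630 nm. Three wells per point, on three separate days (n = 9). IC50 was taken graphically from per-experiment dose curves.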

HL-60 [2] = assay: Cytotoxicity against human HL-60 cells after 5 hrs by MTT assay; settings: HL-60, 5 h; outline: as §1
A-431 [3] = assay: Cytotoxicity against human A431 cells after 24 hrs by [3H]thymidine incorporation assay
Outline: (§2)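 Adherent tumor cells (100 µL at 1 × 10^6 cells/mL) were overlaid with 100 µL of medium containing compound in the 0.25–4.00 µM range (0.1% final DMSO). The medium control had no compound. Cells were incubated for 24, 48 or 72 h at 37 °C and 5% CO2, then pulsed 24 h with 3H-thymidine. They were harvested onto glass filters and counted by liquid scintillation. Three wells per point, on three separate days (n = 9). IC50 was taken graphically.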

A-431 [4] = assay: Cytotoxicity against human A431 cells after 48 hrs by [3H]thymidine incorporation assay; outline: as §2
A-431 [5] = assay: Cytotoxicity against human A431 cells after 72 hrs by [3H]thymidine incorporation assay; outline: as §2
HEp-2 [6] = assay: Cytotoxicity against human HEP2 cells after 24 hrs by [3H]thymidine incorporation assay; outline: as §2
HEp-2 [7] = assay: Cytotoxicity against human HEP2 cells after 48 hrs by [3H]thymidine incorporation assay; outline: as §2
HEp-2 [8] = assay: Cytotoxicity against human HEP2 cells after 72 hrs by [3H]thymidine incorporation assay; outline: as §2
MCF7 [9] = assay: Cytotoxicity against human MCF7 cells after 24 hrs by [3H]thymidine incorporation assay; outline: as §2
MCF7 [10] = assay: Cytotoxicity against human MCF7 cells after 48 hrs by [3H]thymidine incorporation assay; outline: as §2
MCF7 [11] = assay: Cytotoxicity against human MCF7 cells after 72 hrs by [3H]thymidine incorporation assay; outline: as §2
OVCAR-3 [12] = assay: Cytotoxicity against human OVCAR-3 cells after 24 hrs by [3H]thymidine incorporation assay; outline: as §2
OVCAR-3 [13] = assay: Cytotoxicity against human OVCAR-3 cells after 48 hrs by [3H]thymidine incorporation assay; outline: as §2
OVCAR-3 [14] = assay: Cytotoxicity against human OVCAR-3 cells after 72 hrs by [3H]thymidine incorporation assay; outline: as §2
[15] = Cytotoxicity against human SK MEL28 cells after 24 hrs by [3H]thymidine incorporation assay; settings: SK-MEL-28; outline: as §2
[16] = Cytotoxicity against human SK MEL28 cells after 48 hrs by [3H]thymidine incorporation assay; settings: SK-MEL-28; outline: as §2
[17] = Cytotoxicity against human SK MEL28 cells after 72 hrs by [3H]thymidine incorporation assay; settings: SK-MEL-28; outline: as §2
[18] = Cytotoxicity against human SK37 cells after 24 hrs by [3H]thymidine incorporation assay; outline: as §2
[19] = Cytotoxicity against human SK37 cells after 48 hrs by [3H]thymidine incorporation assay; outline: as §2
[20] = Cytotoxicity against human SK37 cells after 72 hrs by [3H]thymidine incorporation assay; outline: as §2
SW872 [21] = assay: Cytotoxicity against human SW872 cells after 24 hrs by [3H]thymidine incorporation assay; outline: as §2
SW872 [22] = assay: Cytotoxicity against human SW872 cells after 48 hrs by [3H]thymidine incorporation assay; outline: as §2
SW872 [23] = assay: Cytotoxicity against human SW872 cells after 72 hrs by [3H]thymidine incorporation assay
Outline: (§3)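 Adherent tumour cells at 1 × 10^6 cells/mL (100 µL per well) overlaid with an equal volume of medium carrying test substance across 0.25–4.00 µM. Medium-only controls. Incubated 24, 48 or 72 h at 37 °C, 5% CO2, then pulsed 24 h with 3H-thymidine and harvested onto glass filters for scintillation counting. Final DMSO 0.1%. Triplicate wells, three days (n = 9). IC50 read graphically from each experiment's dose curve.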

ZR-75-1 [24] = assay: Cytotoxicity against human ZR-75-1 cells after 24 hrs by [3H]thymidine incorporation assay; outline: as §3
ZR-75-1 [25] = assay: Cytotoxicity against human ZR-75-1 cells after 48 hrs by [3H]thymidine incorporation assay; outline: as §3
ZR-75-1 [26] = assay: Cytotoxicity against human ZR-75-1 cells after 72 hrs by [3H]thymidine incorporation assay; outline: as §3
GTB = assay: Cytotoxicity against human GTB cells at 0.01 to 2.0 uM after 5 hrs by MTT assay; outline: as §1
HL-60 [27] = assay: Cytotoxicity against human HL-60 cells at 0.01 to 2.0 uM after 5 hrs by MTT assay; outline: as §1
A-431 [28] = assay: Cytotoxicity against human A431 cells at 0.25 to 2.0 uM after 24 hrs by [3H]thymidine incorporation assay; outline: as §2
A-431 [29] = assay: Cytotoxicity against human A431 cells at 0.25 to 2.0 uM after 48 hrs by [3H]thymidine incorporation assay; outline: as §2
A-431 [30] = assay: Cytotoxicity against human A431 cells at 0.25 to 2.0 uM after 72 hrs by [3H]thymidine incorporation assay; outline: as §2
HEp-2 [31] = assay: Cytotoxicity against human HEP2 cells at 0.25 to 2.0 uM after 24 hrs by [3H]thymidine incorporation assay; outline: as §2
HEp-2 [32] = assay: Cytotoxicity against human HEP2 cells at 0.25 to 2.0 uM after 48 hrs by [3H]thymidine incorporation assay; outline: as §2
HEp-2 [33] = assay: Cytotoxicity against human HEP2 cells at 0.25 to 2.0 uM after 72 hrs by [3H]thymidine incorporation assay; outline: as §2
MCF7 [34] = assay: Cytotoxicity against human MCF7 cells at 0.25 to 2.0 uM after 24 hrs by [3H]thymidine incorporation assay; outline: as §2
MCF7 [35] = assay: Cytotoxicity against human MCF7 cells at 0.25 to 2.0 uM after 48 hrs by [3H]thymidine incorporation assay; outline: as §2
MCF7 [36] = assay: Cytotoxicity against human MCF7 cells at 0.25 to 2.0 uM after 72 hrs by [3H]thymidine incorporation assay; outline: as §2
OVCAR-3 [37] = assay: Cytotoxicity against human OVCAR-3 cells at 0.25 to 2.0 uM after 24 hrs by [3H]thymidine incorporation assay; outline: as §2
OVCAR-3 [38] = assay: Cytotoxicity against human OVCAR-3 cells at 0.25 to 2.0 uM after 48 hrs by [3H]thymidine incorporation assay; outline: as §2
OVCAR-3 [39] = assay: Cytotoxicity against human OVCAR-3 cells at 0.25 to 2.0 uM after 72 hrs by [3H]thymidine incorporation assay; outline: as §2
SK-MEL-28 [40] = assay: Cytotoxicity against human SK MEL28 cells at 0.25 to 2.0 uM after 24 hrs by [3H]thymidine incorporation assay; outline: as §2
SK-MEL-28 [41] = assay: Cytotoxicity against human SK MEL28 cells at 0.25 to 2.0 uM after 48 hrs by [3H]thymidine incorporation assay; outline: as §2
SK-MEL-28 [42] = assay: Cytotoxicity against human SK MEL28 cells at 0.25 to 2.0 uM after 72 hrs by [3H]thymidine incorporation assay; outline: as §2
SK37 [43] = assay: Cytotoxicity against human SK37 cells at 0.25 to 2.0 uM after 24 hrs by [3H]thymidine incorporation assay; outline: as §2
SK37 [44] = assay: Cytotoxicity against human SK37 cells at 0.25 to 2.0 uM after 48 hrs by [3H]thymidine incorporation assay; outline: as §2
SK37 [45] = assay: Cytotoxicity against human SK37 cells at 0.25 to 2.0 uM after 72 hrs by [3H]thymidine incorporation assay; outline: as §2
SW872 [46] = assay: Cytotoxicity against human SW872 cells at 0.25 to 2.0 uM after 24 hrs by [3H]thymidine incorporation assay; outline: as §3
SW872 [47] = assay: Cytotoxicity against human SW872 cells at 0.25 to 2.0 uM after 48 hrs by [3H]thymidine incorporation assay; outline: as §3
SW872 [48] = assay: Cytotoxicity against human SW872 cells at 0.25 to 2.0 uM after 72 hrs by [3H]thymidine incorporation assay; outline: as §3
ZR-75-1 [49] = assay: Cytotoxicity against human ZR-75-1 cells at 0.25 to 2.0 uM after 24 hrs by [3H]thymidine incorporation assay; outline: as §3
ZR-75-1 [50] = assay: Cytotoxicity against human ZR-75-1 cells at 0.25 to 2.0 uM after 48 hrs by [3H]thymidine incorporation assay; outline: as §3
ZR-75-1 [51] = assay: Cytotoxicity against human ZR-75-1 cells at 0.25 to 2.0 uM after 72 hrs by [3H]thymidine incorporation assay; outline: as §3

C=C1C(=O)O[C@]23C[C@H]1CCC(CO)=C2C(=O)C=C3C
IC50 [1]: 260 nM | IC50 (HL-60 [2]): 260 nM | IC50 (A-431 [3]): 1500 nM | IC50 (A-431 [4]): 1300 nM | IC50 (A-431 [5]): 900 nM | IC50 (HEp-2 [6]): 1500 nM | IC50 (HEp-2 [7]): 1300 nM | IC50 (HEp-2 [8]): 1100 nM | IC50 (MCF7 [9]): 800 nM | IC50 (MCF7 [10]): 700 nM | IC50 (MCF7 [11]): 1000 nM | IC50 (OVCAR-3 [12]): 1900 nM | IC50 (OVCAR-3 [13]): 2100 nM | IC50 (OVCAR-3 [14]): 1800 nM | IC50 [15]: 2800 nM | IC50 [16]: 2600 nM | IC50 [17]: 1200 nM | IC50 [18]: 3200 nM | IC50 [19]: 2400 nM | IC50 [20]: 1800 nM | IC50 (SW872 [21]): 3100 nM | IC50 (SW872 [22]): 2200 nM | IC50 (SW872 [23]): 2800 nM | IC50 (ZR-75-1 [24]): 600 nM | IC50 (ZR-75-1 [25]): 900 nM | IC50 (ZR-75-1 [26]): 1000 nM

C=C1C(=O)O[C@]23C[C@H]1CCC(CO[C@H]1O[C@@H](CO)[C@H](O)[C@@H](O)[C@@H]1O)=C2C(=O)C=C3C
Activity (GTB): inactive | Activity (HL-60 [27]): inactive | Activity (A-431 [28]): inactive | Activity (A-431 [29]): inactive | Activity (A-431 [30]): inactive | Activity (HEp-2 [31]): inactive | Activity (HEp-2 [32]): inactive | Activity (HEp-2 [33]): inactive | Activity (MCF7 [34]): inactive | Activity (MCF7 [35]): inactive | Activity (MCF7 [36]): inactive | Activity (OVCAR-3 [37]): inactive | Activity (OVCAR-3 [38]): inactive | Activity (OVCAR-3 [39]): inactive | Activity (SK-MEL-28 [40]): inactive | Activity (SK-MEL-28 [41]): inactive | Activity (SK-MEL-28 [42]): inactive | Activity (SK37 [43]): inactive | Activity (SK37 [44]): inactive | Activity (SK37 [45]): inactive | Activity (SW872 [46]): inactive | Activity (SW872 [47]): inactive | Activity (SW872 [48]): inactive | Activity (ZR-75-1 [49]): inactive | Activity (ZR-75-1 [50]): inactive | Activity (ZR-75-1 [51]): inactive

From ChEMBL document CHEMBL1144069, “Cytotoxic activities of hypocretenolides from Leontodon hispidus” (J Nat Prod, 1999)
